Screening results deposited in PubChem by Broad Institute.
The list is not random: actives were taken first. Their share in the collection is about 2.5%.
N-glyco inh = N-linked glycosylation inhibition; AID 588692; reporter increase, % at 12.5 µM; D54 ERlucT glycosylation luciferase reporter, 24 h; percent of 100 nM tunicamycin response; actives 0.23% (n = 360,000);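 active = mean luciferase reporter signal, scaled so untreated is 0 and the glycosylation-blocking control 100, at or above a set limit in every replicate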;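 also: luciferase carries N-glycosylation sites so blocking glycosylation raises the light; 0% = median of neutral control wells and 100% = median of 100 nM tunicamycin wells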
PAX8 reporter = lowers PAX8-driven luciferase in RMG-I cells; AID 652154; actives 1.2% (n = 360,000); RMG-I TPO-luciferase reporter, SteadyGlo, 24 h; inhibition, % at 12.6 µM;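 active = mean replicate inhibition at least 60% with every replicate also reaching 60%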;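 also: luciferase light reporting Pax8 driven TPO promoter activity; plate controls were median of neutral control wells for no effect and mitoxantrone controls for full effect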
HIV Env fusion = HIV envelope-mediated fusion inhibition | actives 1.1% (n = 360,000) | HeLa-JRFL Env/CEM21 cell fusion, luciferase | inhibition, % at 12.3 µM;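 active = mean replicate inhibition score of at least 50 and every replicate individually at or above 50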;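 also: 0% = plate neutral controls and 100% = maraviroc near 300 nM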
FN deposit inh = fibronectin deposition inhibition. AH1F fibroblasts, Alexa488-fibronectin deposition fluorescence, overnight. inhibition, % at 12.6 µM. actives 0.086% (n = 350,000). AID 743247;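 active = mean inhibition across replicates of 30% or more, regardless of how many single replicates reach that level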;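 also: positive control wells lacked labelled fibronectin entirely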
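Material: AH1F fibroblast monolayer depositing Alexa488-labelled fibronectin into matrix | Input: 10000 AH1F cells/well | Medium: DMEM plus 2% serum, read in PBS | Reagent: Alexa488-fibronectin, 24 nM final in well | Compound dosing: One dose per compound, pinned | Schedule: 1 h adhesion, overnight exposure | Measured by: Fluorescence at 485 nm excitation, 525 nm emission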
EWS-Fli inh = inhibitors of EWS/Fli oncoprotein transcriptional activity. A673 NR0B1-luciferase reporter, viability-normalised. inhibition, % at 12.6 µM. actives 0.67% (n = 350,000);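 active = mean inhibition of at least 50% after viability correction, with every replicate also passing that limit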;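 also: firefly luciferase signal divided by Alamar Blue viability fluorescence both relative to DMSO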
AF4-AF9 inh = MLL-AF4/AF9 protein interaction inhibition; P42568; actives 0.47% (n = 350,000); AlphaScreen, biotin-AF4 peptide binding to FLAG-AF9; AID 651704; inhibition, % at 10 µM;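 active = every replicate reaching a set inhibition limit, whatever the replicate mean, cut at about 25% in these data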;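 also: 0% = plate neutral control median and 100% = total signal loss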
Target sequence (P42568 whole entry, looked up): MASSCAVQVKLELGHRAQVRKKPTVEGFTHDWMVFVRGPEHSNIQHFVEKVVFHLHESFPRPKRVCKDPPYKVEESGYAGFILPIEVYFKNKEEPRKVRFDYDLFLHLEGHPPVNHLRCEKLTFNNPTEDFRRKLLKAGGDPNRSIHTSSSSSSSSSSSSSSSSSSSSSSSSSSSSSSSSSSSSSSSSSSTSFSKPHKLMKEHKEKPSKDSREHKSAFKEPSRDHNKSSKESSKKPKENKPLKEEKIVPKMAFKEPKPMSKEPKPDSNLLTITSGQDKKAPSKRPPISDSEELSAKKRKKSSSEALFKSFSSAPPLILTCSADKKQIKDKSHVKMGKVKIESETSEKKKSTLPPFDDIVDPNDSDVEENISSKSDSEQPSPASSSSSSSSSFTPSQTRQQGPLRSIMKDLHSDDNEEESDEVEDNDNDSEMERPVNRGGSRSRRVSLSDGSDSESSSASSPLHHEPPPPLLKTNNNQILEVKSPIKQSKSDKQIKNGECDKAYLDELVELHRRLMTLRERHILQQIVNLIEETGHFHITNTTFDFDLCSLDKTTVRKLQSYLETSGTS
The depositor's hits bear a star; [ ] = remark or other dose.

CCN(CCNC(=O)c1ccc(C#N)cc1)c1cccc(C)c1 was read as N-glyco inh -1.
`C[C@H]1CN([C@@H](C)CO)C(=O)c2cc(C#CC3CC3)cnc2O[C@H]1CN(C)Cc1cccc(C(=O)O)c1` gave PAX8 reporter -14, HIV Env fusion -11[16.7 µM], FN deposit inh 11, EWS-Fli inh -7 and AF4-AF9 inh -3.
`COCC(=O)N[C@@H]1CC[C@@H](CC(=O)NCc2ccccc2OC)O[C@H]1CO` gave PAX8 reporter -10, HIV Env fusion 8[16.7 µM], FN deposit inh -28, EWS-Fli inh -2 and AF4-AF9 inh -14.
For CC(C)c1ccc(-c2nc3ccccc3s2)cc1 the results were N-glyco inh -20, PAX8 reporter 88*, HIV Env fusion 25, FN deposit inh 3, EWS-Fli inh 89* and AF4-AF9 inh -5.
Cn1c(C=O)c(-c2ccc3cc[nH]c3c2)c2ccccc21 was read as N-glyco inh -7, PAX8 reporter -2, HIV Env fusion -3, FN deposit inh -12, EWS-Fli inh -11 and AF4-AF9 inh -1.
`CC(=O)Nc1cccc(-c2ccnc3c2CC(C)(C(=O)Nc2cccc(OC(F)(F)F)c2)O3)c1` (stereo not given) gave N-glyco inh 9, HIV Env fusion 8, FN deposit inh 18, EWS-Fli inh 52* and AF4-AF9 inh -4.
For CCCCCCCCCCCCCC(=O)NO the results were N-glyco inh 2, PAX8 reporter 5, HIV Env fusion 8, FN deposit inh 8, EWS-Fli inh 55* and AF4-AF9 inh -1.
Screening CO[C@@H]1CN(C)C(=O)c2ccc(NC(=O)C3CC3)cc2OC[C@H](C)N(C(=O)CN(C)C)C[C@H]1C returned PAX8 reporter -5, FN deposit inh -8, EWS-Fli inh 5 and AF4-AF9 inh 0.
COc1ccccc1Cc1c(-c2ccccc2)nc2c3ccccc3ccn12 was read as PAX8 reporter 15, HIV Env fusion -18, FN deposit inh -4, EWS-Fli inh -23 and AF4-AF9 inh 1.
Screening CCCNC(=O)[C@H]1[C@H](CO)[C@H]2Cn3c(ccc(-c4ccncc4)c3=O)[C@@H]1N2C(=O)CC1CC1 returned PAX8 reporter -3, EWS-Fli inh 4 and AF4-AF9 inh 0.
Screening C[C@@H]1CCCCO[C@@H](CN(C)Cc2ccc(C(F)(F)F)cc2)[C@@H](C)CN([C@@H](C)CO)C(=O)c2cc(NC(=O)Nc3ccccc3)ccc2O1 returned PAX8 reporter 58, HIV Env fusion 3[16.7 µM], FN deposit inh 1 and EWS-Fli inh 1.
Screening COc1ccc(NC(=O)N(C)C[C@@H]2Oc3c(NC(=O)c4cnccn4)cccc3C(=O)N([C@@H](C)CO)C[C@@H]2C)cc1 returned EWS-Fli inh -8 and AF4-AF9 inh -5.
Screening O=C(C[C@H]1CC[C@@H](NC(=O)c2ccccc2)[C@H](CO)O1)NCc1ccc(Oc2ccccc2)cc1 returned PAX8 reporter 11, HIV Env fusion 66*[16.7 µM], FN deposit inh -1, EWS-Fli inh 6 and AF4-AF9 inh -2.
C[C@@H]1CN([C@@H](C)CO)C(=O)c2cccc(NC(=O)c3cnccn3)c2O[C@H]1CN(C)Cc1ccc(Cl)c(Cl)c1 was read as PAX8 reporter -35, HIV Env fusion 63*[16.7 µM], EWS-Fli inh 10 and AF4-AF9 inh 4.
Screening COc1cc(/C=C2/CC/C(=C/c3ccc(O)c(OC)c3)C2=O)ccc1O returned N-glyco inh 15, PAX8 reporter 71*, HIV Env fusion 23, FN deposit inh 7 and EWS-Fli inh 59*.
CC[C@@]12C(=O)N(c3ccc(C)cc3)C(=O)N1[C@H](c1ccc(Br)cc1)[C@@H]1C(=O)N(C(C)(C)C)C(=O)[C@@H]12 was read as N-glyco inh -2, PAX8 reporter -10, HIV Env fusion 86*, FN deposit inh -2, EWS-Fli inh -3 and AF4-AF9 inh 1.
For O=C(Nc1cccc(F)c1)N1CCCCN2[C@@H](CO)[C@H](c3ccc(C#Cc4ccccc4)cc3)[C@@H]2C1 the results were PAX8 reporter 94*, EWS-Fli inh 16 and AF4-AF9 inh 1.
For CCN(CC)c1ncnc2ccc(Br)cc12 the results were N-glyco inh -11 and HIV Env fusion 87*.
For Cc1ccc([N+](=O)[O-])cc1NC(=O)CN(C1CCCCC1)S(=O)(=O)c1ccc(Cl)cc1 the results were N-glyco inh -7.
Cc1cnc2c(N)cc(C)c(C)c2c1 was read as N-glyco inh -3, PAX8 reporter 44, HIV Env fusion 77*, EWS-Fli inh 9 and AF4-AF9 inh 6.
Screening CCOc1cccc(-c2c(C(=O)N/N=C(\C)c3ccccn3)nnn2-c2nonc2N)c1 returned N-glyco inh -11, PAX8 reporter 69*, HIV Env fusion 39, FN deposit inh 5 and AF4-AF9 inh -13.
`Oc1c(N=Nc2ccc(F)cc2)ccc2ccccc12` gave N-glyco inh -15, PAX8 reporter -41, HIV Env fusion -200, FN deposit inh 1, EWS-Fli inh 4 and AF4-AF9 inh 11.
`CCCN1C[C@@H](C)[C@H](OC)CN(C)C(=O)c2cc(NC(=O)Nc3c(C)noc3C)ccc2OC[C@@H]1C` gave PAX8 reporter -1, FN deposit inh -40, EWS-Fli inh -2 and AF4-AF9 inh -1.
For COc1ccc(C(C(=O)NC2CCCCC2)N(C(=O)CCl)c2ccc(C)cc2)cc1 (stereo not given) the results were N-glyco inh 17, PAX8 reporter 111*, HIV Env fusion 56*, FN deposit inh 5, EWS-Fli inh 48 and AF4-AF9 inh -1.
For Fc1cnc(N2CCN(c3ccccc3)CC2)nc1N1CCN(c2ccccc2)CC1 the results were N-glyco inh -6, PAX8 reporter -12, HIV Env fusion 0, FN deposit inh 30*, EWS-Fli inh 15 and AF4-AF9 inh 4.
C#CCOCCOCCOCCNc1nc(N2CCN(C(=O)[C@H](CC(N)=O)n3cc(C(N)[C@@H](C)CC)nn3)CC2)nc(N2CCN(C(=O)[C@H](CCCCN)n3cc([C@@H](N)CC(N)=O)nn3)CC2)n1 (stereo not given in full) was read as N-glyco inh 0, PAX8 reporter 9, HIV Env fusion 15, FN deposit inh 10, EWS-Fli inh -8 and AF4-AF9 inh 10.
CS(=O)(=O)Nc1cccc(-c2cc(NC=O)c3ncc(-c4ccc(F)c(Cl)c4)n3c2)c1 was read as N-glyco inh 6, PAX8 reporter 64*, HIV Env fusion -13, FN deposit inh 16, EWS-Fli inh 11 and AF4-AF9 inh 0.
